Values joined by “and” are separate entries in the source; they are usually repeats but may differ in a detail not shown here. Equal values may be shown once.
Test system: Candida glabrata growth in glycerol medium, OD600, 48 h
Test: C. glabrata glycerol-medium growth inhibitors tested alone – glycerol carbon source, dry powder, plate reader, set 3, dose response (AID 623965)
Procedure, shortened: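 Test system: Candida glabrata yeast cells; Buffer or medium: CSM synthetic medium with glycerol as carbon source; Incubation: 48 h at 30 °C, no shaking; Measured by: OD600 absorbance.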

Structure (SMILES) | AC50
CCOC(=O)N1C(=O)C2(CCCCC2)N(c2ccccc2)C1=S | 0.0335 µM
CCOC(=O)N1C(=O)C2(CCCCC2)N(c2ccc(C)cc2)C1=S | 0.0576 µM and 0.0553 µM
CCOC(=O)N1C(=O)C2(CCCCC2)N(c2cccc(C)c2)C1=S | 0.0386 µM
CCOC(=O)N1C(=O)C2(CCCCC2)N(c2ccc(C#N)cc2)C1=S | 0.0398 µM
C/C=C/[C@@H]1[C@H]2C[C@@H](C)CC[C@@H]2C(C)=C[C@H]1C(=O)c1c(O)c(-c2ccc(O)cc2)c[nH]c1=O | 2.94 µM
CCOC(=O)N1C(=O)C2(CCCCC2)N(c2ccc(Cl)cc2)C1=S | 0.0297 µM
CC1/C=C/C=C\C=C\C=C\C=C\C=C\C=C\C(O[C@H]2OC(C)C(O)C(N)C2O)CC2OC(O)(CC(O)CC(O)C(O)CCC(O)CC(O)CC(=O)OC(C)C(C)C1O)CC(O)C2C(=O)O (stereo partly drawn) | 1.41 µM
CCOC(=O)N1C(=O)C2(CCCCC2)N(c2ccc(F)cc2)C1=S | 0.0113 µM

Source: PubChem BioAssay AID623965 (Broad Institute, 2012)
